Substitutions are numbered along the chain they refer to. Calls of active or inactive are those of the source. The rule behind the calls is not given here.
What was measured:
Format in all cases: cell-based
[1] = system: T1, Trace amine-associated receptor 1 (Homo sapiens), Q96RJ0 [F186A]; experiment: Agonist activity against TAAR1 F186A mutant (unknown origin) expressed in HEK293 cells assessed as increase in cAMP accumulation incubated for 30 mins by HTRF assay
T1 sequence (whole entry): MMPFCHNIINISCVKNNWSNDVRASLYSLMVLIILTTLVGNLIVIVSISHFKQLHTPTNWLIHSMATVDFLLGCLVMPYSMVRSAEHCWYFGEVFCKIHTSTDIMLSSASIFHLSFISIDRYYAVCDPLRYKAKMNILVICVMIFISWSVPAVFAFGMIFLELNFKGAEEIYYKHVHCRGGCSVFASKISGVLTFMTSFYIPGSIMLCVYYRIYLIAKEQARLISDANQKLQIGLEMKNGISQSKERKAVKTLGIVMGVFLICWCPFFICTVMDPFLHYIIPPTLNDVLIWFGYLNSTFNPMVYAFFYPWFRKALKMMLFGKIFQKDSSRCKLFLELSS
Procedure, shortened: (§1)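 HEK293 cells harvested 48 h after transfection with plasmid at 1 μg mL–1; 8000 cells per well incubated 30 min at 37 °C with agonist over 10–4 to 10–10 M. cAMP read by HTRF (d2-cAMP plus Eu-cryptate antibody, 1 h room temperature; excitation 330 nm, emission 620/665 nm). pEC50 and Emax from dose–response curves; mean ± s.e.m. of three independent experiments, each in technical triplicate.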

[2] = system: T2, Trace amine-associated receptor 1 (Homo sapiens), Q96RJ0 [F268A]; experiment: Agonist activity against TAAR1 F268A mutant (unknown origin) expressed in HEK293 cells assessed as increase in cAMP accumulation incubated for 30 mins by HTRF assay; conditions: filed as agonist; procedure, shortened: as §1
T2 sequence (whole entry): T1 sequence (whole entry) with A186F, F268A

[3] = system: T3, Trace amine-associated receptor 1 (Homo sapiens), Q96RJ0 [V184A]; experiment: Agonist activity against TAAR1 V184A mutant (unknown origin) expressed in HEK293 cells assessed as increase in cAMP accumulation incubated for 30 mins by HTRF assay; procedure, shortened: as §1
T3 sequence (whole entry): T1 sequence (whole entry) with V184A, A186F

[4] = system: T4, Trace amine-associated receptor 1 (Homo sapiens), Q96RJ0 [D103A]; experiment: Agonist activity against TAAR1 D103A mutant (unknown origin) expressed in HEK293 cells assessed as increase in cAMP accumulation incubated for 30 mins by HTRF assay; procedure, shortened: as §1
T4 sequence (whole entry): T1 sequence (whole entry) with D103A, A186F

[5] = system: T5, Trace amine-associated receptor 1 (Homo sapiens), Q96RJ0 [Y294A]; experiment: Agonist activity against TAAR1 Y294A mutant (unknown origin) expressed in HEK293 cells assessed as increase in cAMP accumulation incubated for 30 mins by HTRF assay; procedure, shortened: as §1
T5 sequence (whole entry): T1 sequence (whole entry) with A186F, Y294A

[6] = system: T6, Trace amine-associated receptor 1 (Homo sapiens), Q96RJ0 [I104A]; experiment: Agonist activity against TAAR1 I104A mutant (unknown origin) expressed in HEK293 cells assessed as increase in cAMP accumulation incubated for 30 mins by HTRF assay; procedure, shortened: as §1
T6 sequence (whole entry): T1 sequence (whole entry) with I104A, A186F

[7] = system: T7, Trace amine-associated receptor 1 (Homo sapiens), Q96RJ0 [W264A]; experiment: Agonist activity against TAAR1 W264A mutant (unknown origin) expressed in HEK293 cells assessed as increase in cAMP accumulation incubated for 30 mins by HTRF assay; procedure, shortened: as §1
T7 sequence (whole entry): T1 sequence (whole entry) with A186F, W264A

[8] = system: T8, Trace amine-associated receptor 1 (Homo sapiens), Q96RJ0 [F267A]; experiment: Agonist activity against TAAR1 F267A mutant (unknown origin) expressed in HEK293 cells assessed as increase in cAMP accumulation incubated for 30 mins by HTRF assay; procedure, shortened: as §1
T8 sequence (whole entry): T1 sequence (whole entry) with A186F, F267A

[9] = system: T9, Trace amine-associated receptor 1 (Homo sapiens), Q96RJ0 [G293A]; experiment: Agonist activity against TAAR1 G293A mutant (unknown origin) expressed in HEK293 cells assessed as increase in cAMP accumulation incubated for 30 mins by HTRF assay; procedure, shortened: as §1
T9 sequence (whole entry): T1 sequence (whole entry) with A186F, G293A

[10] = system: T10, Trace amine-associated receptor 1 (Homo sapiens), Q96RJ0 [I290A]; experiment: Agonist activity against TAAR1 I290A mutant (unknown origin) expressed in HEK293 cells assessed as fold increase in cAMP accumulation incubated for 30 mins by HTRF assay relative to control; conditions: filed as agonist
T10 sequence (whole entry): T1 sequence (whole entry) with A186F, I290A

[11] = system: T11, Trace amine-associated receptor 1 (Homo sapiens), Q96RJ0 [F195A]; experiment: Agonist activity against TAAR1 F195A mutant (unknown origin) expressed in HEK293 cells assessed as increase in cAMP accumulation incubated for 30 mins by HTRF assay; procedure, shortened: as §1
T11 sequence (whole entry): T1 sequence (whole entry) with F185A, A186F

SMILES	Activity [1]	Activity [2]	Activity [3]	Activity [4]	Activity [5]	Activity [6]	Activity [7]	Activity [8]	Activity [9]	Activity ([3]; filed as agonist)	fold change (FC) [10]	Activity [11]
NCCc1ccccc1	inactive	Active	inactive	–	–	–	–	–	–	–	–	–
CN[C@@H](C)Cc1ccccc1	inactive	Active	–	inactive	inactive	inactive	inactive	inactive	inactive	Active	6	inactive

Source: ChEMBL document CHEMBL6071171, “Molecular Mechanisms of Methamphetamine-Induced Addiction via TAAR1 Activation” (J Med Chem, 2024)
